Assay results pooled from the literature.
Compare with care: the assays were run in different laboratories.
RET V804M: Proto-oncogene tyrosine-protein kinase receptor Ret (RET, Homo sapiens, UniProt P07949, V804M)
RET V804L: Proto-oncogene tyrosine-protein kinase receptor Ret (RET, Homo sapiens, UniProt P07949, V804L)
RET M918T: Proto-oncogene tyrosine-protein kinase receptor Ret (RET, Homo sapiens, UniProt P07949, M918T)

Structure (SMILES) | target | test | conditions | remaining binding
CCN1CCN(Cc2ccc(C(=O)Nc3ccc(C)c(Oc4ccc5c(c4)CC(=O)N5)c3)cc2C(F)(F)F)CC1 | RET V804M | binding, competition with immobilised ligand | 1 µM | 67%
CN(C)c1nccc(-c2cnn3ncccc23)n1 | RET V804L | binding | 1 µM | 99%
O=C(NCCCN1CCOCC1)c1ccc(Nc2nccc(-c3cc4ccccc4s3)n2)cc1 | RET M918T | binding, competition with immobilised ligand | 1 µM | 93%
CO[C@@H](C)c1c(Nc2ccc([C@H](N(C)C(=O)C3CCS(=O)(=O)CC3)C(F)(F)F)cc2)cnc2cc(Cl)nn12 | RET V804M | cell-free assay, competition with immobilised ligand | 1 µM | 94%
COc1ncc2cc3ccccc3nc2c1C#N | Proto-oncogene tyrosine-protein kinase receptor Ret (RET, Homo sapiens, UniProt P07949) | cell-free assay, competition with immobilised ligand | 5 µM | 96%
N[C@@H]1CCN(c2nccc(-c3cnn4ncccc34)n2)C1 | RET M918T | binding | 1 µM | 94%
CNC(=O)[C@@H]1CC[C@@H](n2c(-c3ccc4cnccc4c3)nc3ccc(C(=O)NCc4cccc(C(N)=O)c4)cc32)C1 | RET M918T | binding, competition with immobilised ligand | 1 µM | 98%
O=C(c1ccc(Nc2ncc(Cl)c(-c3ccc(Cl)s3)n2)cc1)N1CCC(N2CCCC2)CC1 | RET V804M | binding, competition with immobilised ligand | 1 µM | 12%
CN(C(=O)c1ccccc1)c1cc(N(C)c2ccc3c(c2)CCc2ccc(C(=O)NCCN4CCOCC4)cc2C3=O)ccc1F | RET M918T | cell-free assay, competition with immobilised ligand | 1 µM | 100%
C=CC(=O)N1CCC(C(=O)NCC(=O)N2CCN(c3nc(-c4cnc(N)nc4C(F)F)nc(N4CCOCC4)n3)CC2)CC1 | RET V804M | binding, competition with immobilised ligand | 1 µM | 100%
O=C(c1ccc(Nc2nccc(-c3cc4ccccc4s3)n2)cc1)N1CCC(N2CCCC2)CC1 | RET V804L | binding, competition with immobilised ligand | 1 µM | 80%
FC(F)(F)c1ccc2c(c1)nc(-c1cccnc1)n2C1CC1 | RET V804L | cell-free assay, competition with immobilised ligand | 1 µM | 81%
F[C@@H]1CCN(c2nccc(-c3cnn4ncccc34)n2)C1 | RET V804L | binding | 1 µM | 100%
COc1cc(-c2cn(C3CCc4c(F)cccc4N(CC(F)(F)F)C3=O)nn2)ccc1-n1cnc(C)c1 (stereo not shown) | RET V804M | cell-free assay, competition with immobilised ligand | 1 µM | 88%
C[C@@H](c1ccc(-n2cnc3c(N)ncnc32)cc1)N1CCc2nn(C)c(Cc3ccccc3)c2C1=O | RET M918T | binding, competition with immobilised ligand | 0.1 µM | 98%
CCC(=O)N[C@H]1CC[C@@H](C(=O)N(C)c2ccc(-c3nc4ccccc4o3)cc2)C1 | RET V804M | cell-free assay, competition with immobilised ligand | 1 µM | 100%
COc1ccnn2ncc(-c3ccnc(N(C)C)n3)c12 | RET V804M | binding | 1 µM | 100%
O=C(N[C@H]1CCCCC/C=C\C2C[C@@]2(C(=O)O)NC(=O)[C@@H]2C[C@@H](Oc3ccncc3)CN2C1=O)OC1CCCC1 (stereo partly shown) | RET M918T | binding, competition with immobilised ligand | 1 µM | 96%
O=C(NCC1CCOCC1)c1n[nH]cc1NC(=O)c1c(F)cccc1F | RET V804L | binding, competition with immobilised ligand | 1 µM | 100%
